Calls of active or inactive are those of the source. The rule behind the calls is not given here.
Columns and labels:
[1] = molecular target: T1, Serine/threonine-protein kinase D1 (Homo sapiens) (UniProt Q15139); experiment: Inhibition of human PKD1 at 1 uM
T1 sequence (whole entry): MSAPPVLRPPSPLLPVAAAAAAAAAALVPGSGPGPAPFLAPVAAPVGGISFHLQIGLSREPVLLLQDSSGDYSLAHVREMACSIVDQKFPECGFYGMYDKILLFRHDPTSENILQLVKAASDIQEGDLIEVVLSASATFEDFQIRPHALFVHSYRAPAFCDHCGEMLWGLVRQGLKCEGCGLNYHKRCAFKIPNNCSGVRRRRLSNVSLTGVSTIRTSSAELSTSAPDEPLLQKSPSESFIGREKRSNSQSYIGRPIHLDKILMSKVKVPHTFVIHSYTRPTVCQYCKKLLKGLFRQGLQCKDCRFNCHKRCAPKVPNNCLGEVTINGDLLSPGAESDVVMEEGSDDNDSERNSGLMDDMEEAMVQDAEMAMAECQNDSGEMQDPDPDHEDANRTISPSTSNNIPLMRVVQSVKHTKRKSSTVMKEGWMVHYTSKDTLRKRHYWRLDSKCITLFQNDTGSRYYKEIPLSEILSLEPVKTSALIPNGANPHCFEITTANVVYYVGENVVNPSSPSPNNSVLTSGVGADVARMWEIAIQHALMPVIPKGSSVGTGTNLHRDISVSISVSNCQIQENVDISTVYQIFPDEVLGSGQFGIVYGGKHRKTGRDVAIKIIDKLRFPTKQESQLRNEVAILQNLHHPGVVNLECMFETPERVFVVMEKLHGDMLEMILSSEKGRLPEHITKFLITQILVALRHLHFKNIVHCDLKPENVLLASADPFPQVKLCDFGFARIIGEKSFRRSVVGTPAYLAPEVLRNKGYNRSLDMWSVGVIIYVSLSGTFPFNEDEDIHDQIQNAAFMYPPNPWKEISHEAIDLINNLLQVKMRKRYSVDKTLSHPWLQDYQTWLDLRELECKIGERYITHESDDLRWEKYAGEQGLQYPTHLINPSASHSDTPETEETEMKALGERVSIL

Plasmodium berghei = experiment: Inhibition of Plasmodium berghei recombinant CDPK1 by fluorescence assay in presence of rhodamine-labeled ParM
Outline: (§1)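 Recombinant CDPK1 (P. berghei or P. vivax) ATPase activity followed with an ADP-sensitive biosensor, rhodamine-labeled ParM; reaction progress tracked as rising fluorescence from ADP accumulation on a plate reader.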

Homo sapiens = species: Homo sapiens; experiment: Inhibition of human VEGFR at 1 uM
[2] = molecular target: Ribosomal protein S6 kinase alpha-1 (Homo sapiens) (UniProt Q15418); experiment: Inhibition of human RSK1 at 1 uM
[3] = molecular target: T2, Mitogen-activated protein kinase kinase kinase kinase 2 (Homo sapiens) (UniProt Q12851); experiment: Inhibition of human GCK at 1 uM
T2 sequence (whole entry): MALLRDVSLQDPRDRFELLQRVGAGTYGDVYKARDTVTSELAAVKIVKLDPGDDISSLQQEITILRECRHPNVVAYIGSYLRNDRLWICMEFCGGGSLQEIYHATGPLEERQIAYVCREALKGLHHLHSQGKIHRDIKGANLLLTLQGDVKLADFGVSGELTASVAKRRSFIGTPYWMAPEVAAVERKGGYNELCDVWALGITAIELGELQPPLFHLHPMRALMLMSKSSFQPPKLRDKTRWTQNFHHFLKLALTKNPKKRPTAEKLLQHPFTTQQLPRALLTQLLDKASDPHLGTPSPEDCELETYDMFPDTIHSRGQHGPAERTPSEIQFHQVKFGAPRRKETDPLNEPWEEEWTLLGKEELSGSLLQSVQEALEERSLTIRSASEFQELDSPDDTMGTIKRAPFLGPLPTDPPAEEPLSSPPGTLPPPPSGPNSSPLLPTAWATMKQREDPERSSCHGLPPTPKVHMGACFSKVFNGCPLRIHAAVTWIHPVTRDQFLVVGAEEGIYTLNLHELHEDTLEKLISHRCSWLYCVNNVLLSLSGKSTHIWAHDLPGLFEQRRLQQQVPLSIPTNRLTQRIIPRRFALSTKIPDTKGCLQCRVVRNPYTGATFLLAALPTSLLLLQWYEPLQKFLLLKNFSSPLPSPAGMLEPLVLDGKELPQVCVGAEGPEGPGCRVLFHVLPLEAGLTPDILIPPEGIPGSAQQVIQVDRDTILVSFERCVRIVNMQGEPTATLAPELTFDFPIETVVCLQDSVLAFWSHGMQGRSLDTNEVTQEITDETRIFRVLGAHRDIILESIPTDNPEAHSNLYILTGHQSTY

[4] = molecular target: Mitogen-activated protein kinase kinase kinase 9 (Homo sapiens) (UniProt P80192); experiment: Inhibition of human MLK1 at 1 uM
[5] = molecular target: Tyrosine-protein kinase Lck (Homo sapiens) (UniProt P06239); experiment: Inhibition of human LCK at 1 uM
[6] = molecular target: Tyrosine-protein kinase Yes (Homo sapiens) (UniProt P07947); experiment: Inhibition of human YES1 at 1 uM
[7] = molecular target: Aurora kinase B (Homo sapiens) (UniProt Q96GD4); experiment: Inhibition of human Aurora B at 1 uM
[8] = Intrinsic clearance in mouse; type: ADME, organism-based; settings: in vivo
[9] = molecular target: T3, NUAK family SNF1-like kinase 1 (Homo sapiens) (UniProt O60285); experiment: Inhibition of human NUAK1 at 1 uM
T3 sequence (whole entry): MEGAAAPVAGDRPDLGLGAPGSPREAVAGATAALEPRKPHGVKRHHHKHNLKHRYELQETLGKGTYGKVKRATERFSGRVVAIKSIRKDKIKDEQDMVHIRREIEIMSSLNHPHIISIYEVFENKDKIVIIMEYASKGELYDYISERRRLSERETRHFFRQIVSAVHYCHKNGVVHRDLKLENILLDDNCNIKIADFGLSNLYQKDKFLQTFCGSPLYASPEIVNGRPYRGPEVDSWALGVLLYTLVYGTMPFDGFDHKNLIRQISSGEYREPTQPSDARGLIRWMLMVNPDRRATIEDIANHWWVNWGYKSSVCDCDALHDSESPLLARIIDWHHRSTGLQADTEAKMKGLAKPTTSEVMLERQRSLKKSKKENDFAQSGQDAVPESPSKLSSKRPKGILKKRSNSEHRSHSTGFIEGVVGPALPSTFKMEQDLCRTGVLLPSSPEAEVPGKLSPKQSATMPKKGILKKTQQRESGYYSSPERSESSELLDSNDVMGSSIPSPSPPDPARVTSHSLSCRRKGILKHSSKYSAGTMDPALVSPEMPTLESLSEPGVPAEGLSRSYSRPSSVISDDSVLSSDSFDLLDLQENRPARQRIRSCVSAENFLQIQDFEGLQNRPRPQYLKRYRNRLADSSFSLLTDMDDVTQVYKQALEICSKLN

[10] = Metabolic stability in mouse liver microsomes after 30 mins; type: ADME, Microsome; settings: read-out: Stability
[11] = molecular target: Dual specificity mitogen-activated protein kinase kinase 1 (Homo sapiens) (UniProt Q02750); experiment: Inhibition of human MKK1 at 1 uM
[12] = molecular target: Proto-oncogene tyrosine-protein kinase Src (Homo sapiens) (UniProt P12931); experiment: Inhibition of human SRC at 1 uM
Plasmodium vivax = experiment: Inhibition of Plasmodium vivax recombinant CDPK1 by fluorescence assay in presence of rhodamine-labeled ParM; outline: as §1
[13] = molecular target: Serine/threonine-protein kinase Chk2 (Homo sapiens) (UniProt O96017); experiment: Inhibition of human CHK2 at 1 uM
[14] = Metabolic stability in human liver microsomes after 30 mins; type: ADME, Microsome; settings: read-out: Stability
[15] = molecular target: Phosphorylase kinase (Homo sapiens) (UniProt P15735+P46020+P46019+Q93100+Q16816); experiment: Inhibition of human PHK at 1 uM; type: protein-complex assay
[16] = molecular target: Calcium/calmodulin-dependent protein kinase type 1 (Homo sapiens) (UniProt Q14012); experiment: Inhibition of human CAMK1 at 1 uM
[17] = molecular target: Receptor tyrosine-protein kinase erbB-4 (Homo sapiens) (UniProt Q15303); experiment: Inhibition of human HER4 at 1 uM

Ribosomal protein S6 kinase alpha-1 (Homo sapiens), sequence (Q15418 whole entry): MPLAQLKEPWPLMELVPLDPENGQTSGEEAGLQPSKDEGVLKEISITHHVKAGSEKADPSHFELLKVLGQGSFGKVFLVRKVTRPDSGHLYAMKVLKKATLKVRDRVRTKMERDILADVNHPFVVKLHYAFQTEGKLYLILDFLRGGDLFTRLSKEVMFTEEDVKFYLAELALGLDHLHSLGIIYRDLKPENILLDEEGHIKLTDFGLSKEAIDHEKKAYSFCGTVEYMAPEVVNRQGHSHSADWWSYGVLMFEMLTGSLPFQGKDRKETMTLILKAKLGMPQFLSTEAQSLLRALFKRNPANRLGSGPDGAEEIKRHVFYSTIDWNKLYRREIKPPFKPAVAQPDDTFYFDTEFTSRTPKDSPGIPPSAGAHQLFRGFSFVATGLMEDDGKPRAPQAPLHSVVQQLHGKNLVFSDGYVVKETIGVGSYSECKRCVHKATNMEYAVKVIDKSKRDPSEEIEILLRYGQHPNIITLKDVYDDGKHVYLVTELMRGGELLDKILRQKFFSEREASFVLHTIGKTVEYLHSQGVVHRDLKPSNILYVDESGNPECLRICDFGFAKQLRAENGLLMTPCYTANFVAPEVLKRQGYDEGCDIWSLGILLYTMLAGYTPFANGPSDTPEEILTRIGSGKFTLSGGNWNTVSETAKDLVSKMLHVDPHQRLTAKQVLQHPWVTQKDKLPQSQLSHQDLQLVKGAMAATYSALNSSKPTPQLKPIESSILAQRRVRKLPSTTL
Dual specificity mitogen-activated protein kinase kinase 1 (Homo sapiens), sequence (Q02750 whole entry): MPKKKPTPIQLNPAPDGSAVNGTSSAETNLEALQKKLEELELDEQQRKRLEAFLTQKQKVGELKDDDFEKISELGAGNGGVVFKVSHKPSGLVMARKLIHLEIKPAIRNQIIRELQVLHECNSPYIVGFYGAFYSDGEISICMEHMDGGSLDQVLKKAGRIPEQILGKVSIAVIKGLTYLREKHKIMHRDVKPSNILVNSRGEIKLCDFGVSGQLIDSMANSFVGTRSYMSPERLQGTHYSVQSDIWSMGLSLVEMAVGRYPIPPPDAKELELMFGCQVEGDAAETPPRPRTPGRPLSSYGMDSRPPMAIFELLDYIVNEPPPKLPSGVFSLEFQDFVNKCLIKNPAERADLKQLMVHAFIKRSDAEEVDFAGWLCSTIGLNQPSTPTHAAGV
Proto-oncogene tyrosine-protein kinase Src (Homo sapiens), sequence (P12931 2-536 limits assumed): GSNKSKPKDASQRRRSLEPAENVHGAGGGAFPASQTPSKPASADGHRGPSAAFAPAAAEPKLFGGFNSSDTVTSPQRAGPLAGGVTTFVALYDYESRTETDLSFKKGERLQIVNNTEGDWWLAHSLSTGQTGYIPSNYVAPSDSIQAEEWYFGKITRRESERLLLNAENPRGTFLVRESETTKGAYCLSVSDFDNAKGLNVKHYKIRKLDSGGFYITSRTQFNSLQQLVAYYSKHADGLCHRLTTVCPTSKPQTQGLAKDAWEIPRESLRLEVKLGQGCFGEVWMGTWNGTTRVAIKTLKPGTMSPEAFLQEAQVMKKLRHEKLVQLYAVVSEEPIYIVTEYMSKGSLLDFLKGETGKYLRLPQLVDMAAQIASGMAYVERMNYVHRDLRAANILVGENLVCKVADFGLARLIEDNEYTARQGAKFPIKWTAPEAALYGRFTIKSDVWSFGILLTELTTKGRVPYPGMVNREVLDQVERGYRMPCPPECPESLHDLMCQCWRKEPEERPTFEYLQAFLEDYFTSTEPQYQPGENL
Aurora kinase B (Homo sapiens), sequence (Q96GD4 whole entry): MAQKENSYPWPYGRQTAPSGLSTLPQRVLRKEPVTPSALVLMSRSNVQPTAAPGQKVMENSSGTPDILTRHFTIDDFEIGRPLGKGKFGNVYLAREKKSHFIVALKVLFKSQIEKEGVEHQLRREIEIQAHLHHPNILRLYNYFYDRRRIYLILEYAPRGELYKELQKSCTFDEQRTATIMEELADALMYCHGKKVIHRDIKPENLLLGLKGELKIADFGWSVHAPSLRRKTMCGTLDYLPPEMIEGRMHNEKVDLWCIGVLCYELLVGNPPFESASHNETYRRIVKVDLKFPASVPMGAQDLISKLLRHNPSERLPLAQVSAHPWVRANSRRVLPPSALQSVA
Tyrosine-protein kinase Lck (Homo sapiens), sequence (P06239 2-509 limits assumed): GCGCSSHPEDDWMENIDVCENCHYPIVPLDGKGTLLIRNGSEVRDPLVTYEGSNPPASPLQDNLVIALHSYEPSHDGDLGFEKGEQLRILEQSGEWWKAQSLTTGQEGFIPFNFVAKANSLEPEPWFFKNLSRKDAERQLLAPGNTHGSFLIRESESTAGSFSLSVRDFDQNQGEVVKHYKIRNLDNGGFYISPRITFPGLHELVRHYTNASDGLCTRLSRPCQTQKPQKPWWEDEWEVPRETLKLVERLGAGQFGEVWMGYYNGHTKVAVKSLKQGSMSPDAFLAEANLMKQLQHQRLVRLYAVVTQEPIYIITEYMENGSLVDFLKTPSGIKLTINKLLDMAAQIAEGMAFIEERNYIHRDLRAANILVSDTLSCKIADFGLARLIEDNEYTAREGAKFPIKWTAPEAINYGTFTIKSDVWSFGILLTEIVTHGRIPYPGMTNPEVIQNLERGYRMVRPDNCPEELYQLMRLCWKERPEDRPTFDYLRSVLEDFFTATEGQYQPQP
Mitogen-activated protein kinase kinase kinase 9 (Homo sapiens), sequence (P80192 whole entry, looked up): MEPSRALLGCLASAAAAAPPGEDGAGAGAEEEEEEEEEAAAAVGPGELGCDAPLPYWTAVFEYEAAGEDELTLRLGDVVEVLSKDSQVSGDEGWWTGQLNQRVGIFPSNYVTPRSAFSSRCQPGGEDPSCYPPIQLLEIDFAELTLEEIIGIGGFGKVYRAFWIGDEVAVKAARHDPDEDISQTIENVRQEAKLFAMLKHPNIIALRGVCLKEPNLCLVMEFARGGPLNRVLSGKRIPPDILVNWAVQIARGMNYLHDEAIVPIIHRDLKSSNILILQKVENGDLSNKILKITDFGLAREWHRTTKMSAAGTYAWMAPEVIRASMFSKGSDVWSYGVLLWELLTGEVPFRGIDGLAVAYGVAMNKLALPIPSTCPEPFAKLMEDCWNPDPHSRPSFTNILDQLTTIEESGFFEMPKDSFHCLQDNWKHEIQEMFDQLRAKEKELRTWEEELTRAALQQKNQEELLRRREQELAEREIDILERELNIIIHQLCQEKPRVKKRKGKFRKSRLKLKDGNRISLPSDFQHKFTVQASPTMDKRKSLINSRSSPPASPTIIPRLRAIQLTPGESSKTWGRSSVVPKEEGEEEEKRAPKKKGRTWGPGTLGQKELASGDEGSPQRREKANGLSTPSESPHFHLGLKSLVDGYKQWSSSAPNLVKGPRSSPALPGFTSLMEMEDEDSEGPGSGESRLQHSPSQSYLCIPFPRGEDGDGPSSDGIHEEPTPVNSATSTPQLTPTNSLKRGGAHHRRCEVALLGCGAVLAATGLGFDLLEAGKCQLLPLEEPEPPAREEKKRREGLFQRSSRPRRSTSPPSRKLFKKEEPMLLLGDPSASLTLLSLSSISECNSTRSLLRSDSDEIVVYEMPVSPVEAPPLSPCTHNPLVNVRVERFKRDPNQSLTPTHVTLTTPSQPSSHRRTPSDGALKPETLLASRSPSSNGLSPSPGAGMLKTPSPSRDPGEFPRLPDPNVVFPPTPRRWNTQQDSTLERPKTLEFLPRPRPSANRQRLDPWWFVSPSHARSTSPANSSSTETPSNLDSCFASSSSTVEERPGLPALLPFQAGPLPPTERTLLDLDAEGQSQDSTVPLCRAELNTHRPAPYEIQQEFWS
Calcium/calmodulin-dependent protein kinase type 1 (Homo sapiens), sequence (Q14012 whole entry, looked up): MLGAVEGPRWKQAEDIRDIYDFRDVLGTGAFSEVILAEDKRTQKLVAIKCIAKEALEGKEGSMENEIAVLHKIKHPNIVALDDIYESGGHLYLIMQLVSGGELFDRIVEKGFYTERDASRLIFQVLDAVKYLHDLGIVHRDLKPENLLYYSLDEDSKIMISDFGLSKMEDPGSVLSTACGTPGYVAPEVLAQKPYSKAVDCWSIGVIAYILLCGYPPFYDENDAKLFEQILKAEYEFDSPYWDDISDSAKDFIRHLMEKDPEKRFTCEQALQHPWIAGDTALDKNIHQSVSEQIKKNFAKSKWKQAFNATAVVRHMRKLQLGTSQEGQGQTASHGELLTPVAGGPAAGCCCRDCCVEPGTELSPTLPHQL
Serine/threonine-protein kinase Chk2 (Homo sapiens), sequence (O96017 whole entry): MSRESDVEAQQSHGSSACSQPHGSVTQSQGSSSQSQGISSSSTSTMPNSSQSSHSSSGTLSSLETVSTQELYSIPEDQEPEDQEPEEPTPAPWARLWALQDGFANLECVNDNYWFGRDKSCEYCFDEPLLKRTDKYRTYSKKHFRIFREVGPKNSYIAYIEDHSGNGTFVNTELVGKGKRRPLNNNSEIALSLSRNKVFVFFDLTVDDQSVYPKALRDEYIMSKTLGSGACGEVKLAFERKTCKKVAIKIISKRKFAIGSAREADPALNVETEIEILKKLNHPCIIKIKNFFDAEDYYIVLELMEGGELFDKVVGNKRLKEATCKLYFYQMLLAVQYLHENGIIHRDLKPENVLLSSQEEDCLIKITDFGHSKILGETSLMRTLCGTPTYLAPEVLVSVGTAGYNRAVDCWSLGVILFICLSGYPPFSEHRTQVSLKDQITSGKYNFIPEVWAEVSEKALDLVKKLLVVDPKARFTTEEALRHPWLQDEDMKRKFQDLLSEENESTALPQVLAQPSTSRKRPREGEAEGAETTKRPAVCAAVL

SMILES: CC(C)CCNc1ccc(-c2cnc3ccc(NC4CCN(C)CC4)nn23)cn1
- inhibition [1]: Active
- inhibition (Plasmodium berghei): Active
- inhibition (Homo sapiens): Active
- inhibition [2]: Active
- inhibition [3]: Active
- inhibition [4]: Active
- inhibition [5]: Active
- inhibition [6]: Active
- inhibition [7]: Active
- CLint scaled [8]: 49.7 mL/min/kg
- inhibition [9]: Active
- remaining at 0.5 h [10]: 63%
- inhibition [11]: Active
- inhibition [12]: Active
- inhibition (Plasmodium vivax): Active
- inhibition [13]: Active

SMILES: NC(=O)c1ccc(-c2cnc3ccc(NCCc4cccnc4)nn23)cc1
- inhibition (Plasmodium berghei): Active

SMILES: CC(=O)Nc1cccc(-c2cnc3ccc(N[C@H]4CC[C@H](N)CC4)nn23)c1
- inhibition (Plasmodium berghei): Active

SMILES: CC(C)CCNc1ccc(-c2cnc3ccc(N4CCN(C)CC4)nn23)cn1
- inhibition (Plasmodium berghei): Active

SMILES: CCCCNc1ccc(-c2cnc3ccc(NC4CCN(C)CC4)nn23)cn1
- inhibition (Plasmodium berghei): Active

SMILES: CN1CCC(Nc2ccc3ncc(-c4ccc(NCC5CC5)nc4)n3n2)CC1
- inhibition (Plasmodium berghei): Active

SMILES: CN1CCC(Nc2ccc3ncc(-c4cccc(NC(=O)C5CC5)c4)n3n2)CC1
- inhibition (Plasmodium berghei): Active

SMILES: CC(C)CCNc1nccc(-c2cnc3ccc(NC4CCN(C)CC4)nn23)n1
- inhibition (Plasmodium berghei): Active

SMILES: CC(C)CCNC(=O)c1ccc(-c2cnc3ccc(NC4CCN(C)CC4)nn23)cc1
- inhibition (Plasmodium berghei): Active

SMILES: Fc1cccc(-c2cnc3ccc(NCCc4cccnc4)nn23)c1
- inhibition (Plasmodium berghei): Active

SMILES: CC(C)CCNc1ccc(-c2cnc3ccc(NC4CCN(C)C4)nn23)cn1 (centres undefined)
- inhibition (Plasmodium berghei): Active
- inhibition [2]: Active
- remaining at 0.5 h [10]: 74%
- remaining at 0.5 h [14]: 63%
- inhibition (Plasmodium vivax): Active

SMILES: CC(C)CCNc1ccc(-c2cnc3ccc(N4CCC(N(C)C)CC4)nn23)cn1
- inhibition (Plasmodium berghei): Active
- remaining at 0.5 h [10]: 84%
- remaining at 0.5 h [14]: 80%

SMILES: N#Cc1ccc(-c2cnc3ccc(NCCc4cccnc4)nn23)cc1
- inhibition (Plasmodium berghei): Active

SMILES: CC(C)CCNc1cc(-c2cnc3ccc(NC4CCN(C)CC4)nn23)ccn1
- inhibition (Plasmodium berghei): Active

SMILES: CC(C)CCNc1ccc(-c2cnc3ccc(NC4CCNCC4)nn23)cn1
- inhibition (Plasmodium berghei): Active

SMILES: CC(C)CCNc1ncc(-c2cnc3ccc(NC4CCN(C)CC4)nn23)cn1
- inhibition (Plasmodium berghei): Active

SMILES: CC(C)CCNc1ccc(-c2cnc3ccc(N4CCC(N)CC4)nn23)cn1
- inhibition (Plasmodium berghei): Active
- inhibition [2]: Active
- inhibition [15]: Active
- inhibition [9]: Active
- remaining at 0.5 h [10]: 90%
- inhibition [16]: Active
- inhibition [17]: Active
- remaining at 0.5 h [14]: 90%
- inhibition (Plasmodium vivax): Active

SMILES: CC(C)CCNc1ncc(-c2cnc3ccc(N[C@H]4CC[C@H](N)CC4)nn23)cn1
- inhibition (Plasmodium berghei): Active

SMILES: CC(C)CCOc1ccc(-c2cnc3ccc(N[C@H]4CC[C@H](N)CC4)nn23)cn1
- inhibition (Plasmodium berghei): Active

SMILES: NC(=O)c1ccc(-c2cnc3ccc(NCCc4ccccn4)nn23)cc1
- inhibition (Plasmodium berghei): Active

SMILES: CC(C)CCNC(=O)c1ccc(-c2cnc3ccc(N[C@H]4CC[C@H](N)CC4)nn23)cc1
- inhibition (Plasmodium berghei): Active

SMILES: COCCNc1ccc(-c2cnc3ccc(NC4CCN(C)CC4)nn23)cn1
- inhibition (Plasmodium berghei): Active

SMILES: CC(=O)Nc1cccc(-c2cnc3ccc(NCCc4ccccn4)nn23)c1
- inhibition (Plasmodium berghei): Active

SMILES: COC(=O)Nc1cccc(-c2cnc3ccc(NC4CCN(C)CC4)nn23)c1
- inhibition (Plasmodium berghei): Active

SMILES: CC(C)CCNc1ccc(-c2cnc3ccc(NC4CN(C)C4)nn23)cn1
- inhibition (Plasmodium berghei): Active
